Holding throughout (format): cell-based
Assay [1] has as its target T1, Transient receptor potential cation channel subfamily V member 1 (Rattus norvegicus, UniProt O35433). Description: Displacement of [3H]RTX from rat TRPV1 expressed in CHO cells. In short, it runs like this:
(§1)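 Competitive binding against [3H]RTX on rat or human TRPV1 heterologously expressed in CHO cells. Affinity is reported as Ki, as mean ± SEM of three or more independent experiments.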
For orientation: Loss of bound radioactivity is the signal in a displacement assay; it reports binding, not function.

The target in assay [2] is T2, Transient receptor potential cation channel subfamily V member 1 (Homo sapiens, UniProt Q8NER1). The experiment in a line: Displacement of [3H]RTX from human TRPV1 expressed in CHO cells. In short, it runs like this:
as §1

In assay [3] the target is Transient receptor potential cation channel subfamily V member 1 (Rattus norvegicus) (UniProt O35433). The experiment in a line: Agonist activity at rat TRPV1 expressed in CHO cells assessed as stimulation of Ca2+ uptake relative to capsaicin. A digest of the protocol:
(§2)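 Functional 45Ca2+ uptake assay in CHO cells heterologously expressing rat or human TRPV1. Agonism is reported as EC50, and as % of the capsaicin response. Antagonism is reported as Ki(ant) against capsaicin-stimulated 45Ca2+ uptake, and as % antagonism of that response. Ki and EC50 are mean ± SEM of three or more independent experiments.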

Assay [4] concerns the target T2, Transient receptor potential cation channel subfamily V member 1. Description: Agonist activity at human TRPV1 expressed in CHO cells assessed as stimulation of Ca2+ uptake. In short, it runs like this:
as §2

Assay [5] deals with T1, Transient receptor potential cation channel subfamily V member 1. Description: Agonist activity at rat TRPV1 expressed in CHO cells assessed as stimulation of Ca2+ uptake. In short, it runs like this: as §2
Assay [6] shares this target. The experiment in a line: Antagonist activity at rat TRPV1 expressed in CHO cells assessed as inhibition of capsaicin-stimulated Ca2+ uptake. In short, it runs like this: as §2
Assay [7] concerns the target T2, Transient receptor potential cation channel subfamily V member 1. Description: Antagonist activity at human TRPV1 expressed in CHO cells assessed as inhibition of capsaicin-stimulated Ca2+ uptake. In short, it runs like this: as §2
The target of assay [8] is Transient receptor potential cation channel subfamily V member 1 (Rattus norvegicus) (UniProt O35433). Description: Ratio of I-RTX Ki to compound Ki for rat TRPV1 expressed in CHO cells.
Transient receptor potential cation channel subfamily V member 1 (Rattus norvegicus), sequence (O35433 whole entry): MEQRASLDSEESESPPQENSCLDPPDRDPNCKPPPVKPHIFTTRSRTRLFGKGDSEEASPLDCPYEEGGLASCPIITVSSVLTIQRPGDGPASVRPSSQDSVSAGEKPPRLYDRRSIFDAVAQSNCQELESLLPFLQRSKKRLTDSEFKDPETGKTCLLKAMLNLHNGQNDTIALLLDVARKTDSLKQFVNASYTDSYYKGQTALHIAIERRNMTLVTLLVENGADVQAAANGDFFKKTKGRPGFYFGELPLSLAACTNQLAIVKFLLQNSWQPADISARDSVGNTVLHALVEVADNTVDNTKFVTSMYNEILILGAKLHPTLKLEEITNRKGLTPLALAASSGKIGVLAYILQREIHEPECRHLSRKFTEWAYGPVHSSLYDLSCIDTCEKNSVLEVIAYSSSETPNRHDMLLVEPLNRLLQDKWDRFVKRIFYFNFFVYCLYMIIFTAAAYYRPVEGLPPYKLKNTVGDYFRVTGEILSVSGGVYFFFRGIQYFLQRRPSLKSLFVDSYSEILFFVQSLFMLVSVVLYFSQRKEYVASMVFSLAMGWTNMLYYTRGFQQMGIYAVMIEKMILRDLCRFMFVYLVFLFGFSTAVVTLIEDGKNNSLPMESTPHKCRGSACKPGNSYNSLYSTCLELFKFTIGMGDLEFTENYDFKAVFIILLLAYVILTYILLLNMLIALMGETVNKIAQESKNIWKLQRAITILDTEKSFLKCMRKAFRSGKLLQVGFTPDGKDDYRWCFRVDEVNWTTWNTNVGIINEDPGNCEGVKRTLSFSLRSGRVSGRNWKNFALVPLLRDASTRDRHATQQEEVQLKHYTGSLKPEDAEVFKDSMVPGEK
Assay [9] has the same target. The experiment in a line: Partial antagonist activity at rat TRPV1 expressed in CHO cells assessed as inhibition of capsaicin-stimulated Ca2+ uptake measured as residual agonism. Particulars: concentration not given here. A digest of the protocol: as §2

Broadly, the Ki is the equilibrium dissociation constant of an inhibitor or competing ligand from its target. What is called EC50 is the concentration giving half of the maximal effect. What is called inhibition is the percentage by which the read-out fell short of the control.

T2 sequence (Q8NER1 whole entry): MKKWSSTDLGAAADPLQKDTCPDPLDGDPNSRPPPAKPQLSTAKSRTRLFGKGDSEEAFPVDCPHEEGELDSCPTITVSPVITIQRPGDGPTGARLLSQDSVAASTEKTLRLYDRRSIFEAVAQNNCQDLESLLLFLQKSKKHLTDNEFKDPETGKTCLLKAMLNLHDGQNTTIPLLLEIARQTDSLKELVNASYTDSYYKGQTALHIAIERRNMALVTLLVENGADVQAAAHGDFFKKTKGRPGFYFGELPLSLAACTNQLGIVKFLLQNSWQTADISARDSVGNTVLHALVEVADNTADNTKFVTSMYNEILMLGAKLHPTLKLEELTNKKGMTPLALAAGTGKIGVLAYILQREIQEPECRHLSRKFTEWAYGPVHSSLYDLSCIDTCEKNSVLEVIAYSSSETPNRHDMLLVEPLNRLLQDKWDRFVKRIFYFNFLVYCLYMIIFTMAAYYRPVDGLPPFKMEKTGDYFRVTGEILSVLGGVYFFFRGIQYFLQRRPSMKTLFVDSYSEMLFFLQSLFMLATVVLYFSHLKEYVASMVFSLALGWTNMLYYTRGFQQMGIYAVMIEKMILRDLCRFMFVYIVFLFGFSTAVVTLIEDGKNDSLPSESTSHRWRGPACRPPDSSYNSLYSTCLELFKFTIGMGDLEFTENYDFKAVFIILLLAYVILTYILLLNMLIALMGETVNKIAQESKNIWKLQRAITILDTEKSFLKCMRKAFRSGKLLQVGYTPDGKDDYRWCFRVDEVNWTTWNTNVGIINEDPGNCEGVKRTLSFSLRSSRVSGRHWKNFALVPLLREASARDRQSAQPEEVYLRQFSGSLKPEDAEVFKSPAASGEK
T1 sequence (O35433 whole entry): as the sequence (O35433 whole entry) above

Regarding `C=C(C)[C@]12C[C@@H](C)[C@@]34O[C@](Cc5ccccc5)(O[C@@H]1[C@@H]3C=C(COC(=O)Oc1cc(F)c(N)c(OC)c1)C[C@]1(O)C(=O)C(C)=C[C@@H]41)O2`, the Ki was 2.21 nM in [1] and 830 nM in [2]. Moreover, in assay [3], the Activity came out at 83%. In addition, the EC50 in assay [4] was determined as 17.9 nM; in assay [5], 3.17 nM.

For `C=C(C)[C@]12C[C@@H](C)[C@@]34O[C@](Cc5ccccc5)(O[C@@H]1[C@@H]3C=C(COC(=O)Oc1cc(Br)c(N)c(OC)c1)C[C@]1(O)C(=O)C(C)=C[C@@H]41)O2`, the Ki in [6] amounted to 2.46 nM; in assay [1], 1.83 nM; in assay [7], 666 nM; in assay [2], 212 nM. For the same compound, the Ratio Ki in assay [8] amounted to 5.

As to `C=C(C)[C@]12C[C@@H](C)[C@@]34O[C@](Cc5ccccc5)(O[C@@H]1[C@@H]3C=C(COC(=O)Oc1cc(I)c(O)c(OC)c1)C[C@]1(O)C(=O)C(C)=C[C@@H]41)O2`, the Ki in assay [6] is 2.23 nM; in [1], 1.66 nM; in assay [7], 189 nM; in assay [2], 49 nM. Moreover, the Ratio Ki in assay [8] worked out at 5.

In the case of `C=C(C)[C@]12C[C@@H](C)[C@@]34O[C@](Cc5ccccc5)(O[C@@H]1[C@@H]3C=C(COC(=O)Oc1ccc(N)c(OC)c1)C[C@]1(O)C(=O)C(C)=C[C@@H]41)O2`, the values for the Ki in [1] and in assay [2] were 0.58 nM and 140 nM, respectively. For the same compound, the half-maximal effective concentration (EC50) stood at 6.28 nM in assay [4] and 1.84 nM in [5].

Turning to `C=C(C)[C@]12C[C@@H](C)[C@@]34O[C@](Cc5ccccc5)(O[C@@H]1[C@@H]3C=C(COC(=O)Oc1cc(F)c(O)c(OC)c1)C[C@]1(O)C(=O)C(C)=C[C@@H]41)O2`, the Ki in assay [1] amounted to 1.17 nM; in [2], 138 nM. Also, the results for the EC50 in assay [4] and in assay [5] were 16.3 nM and 4.97 nM, respectively.

Regarding `C=C(C)[C@]12C[C@@H](C)[C@@]34O[C@](Cc5ccccc5)(O[C@@H]1[C@@H]3C=C(COC(=O)Cc1cc(I)c(O)c(OC)c1)C[C@]1(O)C(=O)C(C)=C[C@@H]41)O2` [IODORESINIFERATOXIN], the Ki in [7] came to 5.87 nM; in [2], 11.8 nM.

In the case of `C=C(C)[C@]12C[C@@H](C)[C@@]34O[C@](Cc5ccccc5)(O[C@@H]1[C@@H]3C=C(COC(=O)Oc1cc(Br)c(O)c(OC)c1)C[C@]1(O)C(=O)C(C)=C[C@@H]41)O2`, the Ki in assay [6] amounted to 5.2 nM; in [1], 1.64 nM; in assay [7], 512 nM; in assay [2] it was 33.3 nM. For the same compound, the inhibition in [9] was found to be 13%. Also, in [8], the Ratio Ki stood at 2.

On to `C=C(C)[C@]12C[C@@H](C)[C@@]34O[C@](Cc5ccccc5)(O[C@@H]1[C@@H]3C=C(COC(=O)Oc1cc(I)c(N)c(OC)c1)C[C@]1(O)C(=O)C(C)=C[C@@H]41)O2`, for which the Ki in assay [6] turned out to be 2.68 nM; in assay [1], 3.01 nM; in [7], 1800 nM; in assay [2] it was 990 nM.

For `C=C(C)[C@]12C[C@@H](C)[C@@]34O[C@](Cc5ccccc5)(O[C@@H]1[C@@H]3C=C(COC(=O)Oc1cc(Cl)c(N)c(OC)c1)C[C@]1(O)C(=O)C(C)=C[C@@H]41)O2`, the Ki in assay [6] came to 4.06 nM; in assay [1] it was 2.5 nM; in assay [7] it was 1400 nM; in [2], 330 nM. The Ratio Ki in assay [8] was determined as 5.

With `C=C(C)[C@]12C[C@@H](C)[C@@]34O[C@](Cc5ccccc5)(O[C@@H]1[C@@H]3C=C(COC(=O)Oc1ccc(NS(C)(=O)=O)c(OC)c1)C[C@]1(O)C(=O)C(C)=C[C@@H]41)O2`, the Ki in [1] came to 1.28 nM; in assay [2] it was 82 nM. Also, in assay [3], the Activity stood at 89%. Further, the values for the EC50 in [4] and in assay [5] were 16.5 nM and 4.62 nM, respectively.

The compound `C=C(C)[C@]12C[C@@H](C)[C@@]34O[C@](Cc5ccccc5)(O[C@@H]1[C@@H]3C=C(COC(=O)Cc1ccc(O)c(OC)c1)C[C@]1(O)C(=O)C(C)=C[C@@H]41)O2` [RESINIFERATOXIN] returned a Ki in assay [2] of 1.23 nM. Besides, the EC50 in assay [4] came out at 0.92 nM.

Consider `C=C(C)[C@]12C[C@@H](C)[C@@]34O[C@](Cc5ccccc5)(O[C@@H]1[C@@H]3C=C(COC(=O)Oc1cc(Cl)c(O)c(OC)c1)C[C@]1(O)C(=O)C(C)=C[C@@H]41)O2`, for which the Ki was found to be 21.3 nM in [6], 1.64 nM in assay [1], 451 nM in assay [7] and 50 nM in assay [2]. Further, the Activity in assay [3] was 13%. Further, the EC50 in [4] was 183 nM.

The values are drawn from ChEMBL document CHEMBL2424631, “The carbonate analogues of 5'-halogenated resiniferatoxin as TRPV1 ligands” (Eur J Med Chem, 2013).
